STAT1 blocker – STAT1 signaling inhibition. inhibition, % at 5.5 µM. NIH 3T3 STAT1-luciferase reporter, IFN-gamma, luminescence. 200,000 tested, 0.35% active;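 active = inhibition above a set limit, the mean inhibition across all tested compounds plus 3 SD, cut at about 34% in these data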;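 also: 0% = IFN-gamma with DMSO and 100% = IFN-gamma with 300 µM nifuroxazide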
STAT3 act – activators of IL-6 induced STAT3 signaling; activation (% of control), % at 5.6 µM; U3A cells, IL-6 STAT3-luciferase reporter, luminescence; 100% = signal with IL-6 EC80 alone; 190,000 tested, 0.91% active;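 active = activation above the screen-wide mean of compound activation plus 3 SD, cut at about 130% in these data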;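 also: 0% = background luminescence of wells with medium and substrate only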
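Material: human STAT1-deficient U3A cells with stable STAT3-luciferase reporter / Probe or stimulus: IL-6 stimulus at 33 ng/mL final / Schedule: 1 h compound pre-exposure, 6 h IL-6 stimulation, 37 °C / Technique: luminescence / Read-out basis: percent of IL-6-only median luminescence / Control set: IL-6-only high control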
b-catenin transl – modulators of beta-catenin nuclear translocation. HeLa beta-catenin nuclear translocation, immunofluorescence imaging. nuclear translocation activity, % at 5 µM. 190,000 tested, 0.3% active. AID 1665;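 active = nuclear translocation activity above 50% at 5 µM, with a well cell count of 50 or more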;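 also: per-cell ratio of nuclear to cytoplasmic median beta-catenin stain intensity; plate controls were DMSO negative control for no effect and GSK-3 inhibitor IX positive control for full effect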
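assay system = human HeLa cells, endogenous beta-catenin | times = compound treatment 24 h, 37°C, 5% CO2 | detection = Anti-beta-catenin immunofluorescence on PFA-fixed, Triton-permeabilized cells, DAPI nuclei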
STAT3 inh – reduces IL-6 driven STAT3 reporter signal. 190,000 tested, 0.89% active. inhibition, % at 5.5 µM. U3A cells, IL-6 STAT3-luciferase reporter, luminescence; host cell line lacks STAT1;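 active = inhibition above the mean inhibition across all screened compounds plus 3 SD, cut at about 44% in these data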;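 also: 0% = DMSO only wells and 100% = 100 µM nifuroxazide control wells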
MT stabilize HCS – microtubule stabilizers in HeLa cells. HeLa tubulin immunostaining HCS, 24 h; share of cells brighter than vehicle mean+2SD. % tubulin-high responders, % at 10 µM. 200,000 tested, 0.83% active;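 active = plate Z-score above 3 for both tubulin-high and condensed-nucleus cell shares, with cell loss under 80%, at 10 µM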;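 also: anti alpha tubulin signal scored within the nucleus-defined area of each cell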
* = called active by the depositor; nt = not tested or not shown. Sampled rows, rich in hits. Any-hit rate of the full collection: about 2.4%.

SMILES | STAT1 blocker | STAT3 act | b-catenin transl | STAT3 inh | MT stabilize HCS
Cc1nn(-c2ccc(F)cc2)c(C)c1NS(=O)(=O)c1ccc2ccccc2c1 | 2 | 102 | -1 | -1 | 26*
Cn1c(=O)[nH]c(=O)c2c1nc(Br)n2CCCSc1nc2ccccc2o1 | 5 | 94 | nt | 12 | 25*
CC(C)Sc1n[nH]c(=O)n1-c1ccccc1 | nt | nt | -4 | nt | nt
CC(C)[C@H](NC(=O)NCc1ccc(F)cc1)C(=O)O | nt | nt | 1 | nt | nt
COc1ccc2cc(-c3cc(C(=O)O)c4ccccc4n3)ccc2c1 | 73* | 17 | nt | 95* | 3
Cc1ccc(C)c(N2CCN(C(=O)c3ccc(CS(=O)(=O)c4ccccc4C)o3)CC2)c1 | -2 | 99 | nt | 6 | 19
CCOC(=O)c1[nH]c(C)c(C(=O)Nc2cc(OC)ccc2OC)c1C | 8 | 91 | 56* | 14 | 27*
CCC(C)N1CNc2c(c(=O)[nH]c(=S)n2-c2cccc(C)c2)C1 (stereo unspecified) | 2 | 103 | -4 | 1 | 4
Fc1ccc(Nc2ccc3ccccc3n2)c(F)c1 | 44* | 41 | -2 | 72* | 9
O=C(CCl)N(Cc1ccccc1)c1ccccc1 | 17 | 83 | 5 | 23 | 2
CC(Oc1ccc(F)cc1)C(O)CCN(C)C (stereo unspecified) | -2 | 99 | -1 | 4 | 2
COC(=O)CCC(=O)Nc1sc(C)c(C)c1C(N)=O | -1 | 101 | 2 | 5 | 3
Oc1nc(Nc2cccc(Cl)c2)sc1/C=C1\C=Nc2ccccc21 | -4 | 98 | 1 | 2 | 18*
CCOC(=O)N1CCC(NC(=O)CNS(=O)(=O)c2ccc(Br)s2)CC1 | -2 | 100 | 3 | 3 | 20*
Cc1ccc2c(n1)sc1c(-c3ccccc3)c(C#N)c(N)nc12 | 0 | 135* | -3 | -35 | 1
COc1ccc(-n2ncc3c(N4CCN(c5cc(C)ccc5C)CC4)ncnc32)cc1 | -4 | 106 | nt | 2 | 6
O=C(O)/C=C/c1ccc2ccccc2n1 | 5 | 97 | 2 | 7 | 4
CC(C)c1ccc(OCc2nc(-c3ccccn3)no2)c(Br)c1 | -41 | 93 | -4 | 17 | 1
COc1ccc(C(=O)Nc2n[nH]c(-c3ccncc3)n2)cc1 | -16 | 83 | 0 | 27 | 2
Cc1ccc(C(=O)CSC2=C(C#N)C(c3ccco3)C3=C(CCCC3=O)N2)cc1 (stereo unspecified) | -4 | 99 | 130* | 7 | 20*
Fc1ccc(-c2cn3cc(C(F)(F)F)cc(Cl)c3n2)cc1 | -43 | 174* | 5 | -75 | 2
CNCc1ccccc1OCC(=O)Nc1ccccc1OC | -8 | 120 | nt | -22 | 3
COc1ccccc1-n1cnnc1SCC(=O)Nc1cc(C)on1 | 0 | 108 | 1 | -4 | 17*
O=C(Nc1ccccc1)c1cccc(S(=O)(=O)Oc2ccc([N+](=O)[O-])cc2)c1 | 7 | 101 | 11 | -1 | 5
COc1cccc(-c2cc(C(=O)Nc3cc(OC)c(OC)c(OC)c3)no2)c1 | 3 | 101 | nt | 1 | 49*
SMILES | STAT1 blocker | STAT3 act | b-catenin transl | STAT3 inh | MT stabilize HCS
O=C(c1ccco1)N1c2ccccc2Sc2ccccc21 | 2 | 95 | -1 | 11 | 4
Cc1cc(OC(=O)c2ccccc2Cl)cc(=O)n1C | 35* | 91 | -2 | 16 | 3
Cc1ccc2c(c1)nnn2C1CCN(S(=O)(=O)c2ccc(C(=O)N(C)C)cc2)CC1 | 8 | 98 | 0 | 4 | 1
COCCNC(=O)/C(C#N)=C/c1c(N2CC(C)OC(C)C2)nc2ccccn2c1=O (stereo unspecified) | 3 | 99 | -2 | -1 | 6
CC(C)(C)c1ccc(/C=N/OCC(=O)NCc2ccc(F)cc2)cc1 | -9 | 99 | nt | 0 | 12*
N#CC1=C(N)SC(N)=C(C#N)C1c1ccnc2ccccc12 | -4 | 99 | -4 | 2 | 6

Screens as filed in PubChem BioAssay.
